From ChEMBL document CHEMBL2203028, “SAR and Lead Optimization of an HIV-1 Vif-APOBEC3G Axis Inhibitor” (ACS Med Chem Lett, 2012)
Calls of active or inactive are those of the source. No cut-off for these calls is given here.

What was measured:
[1] = (§1) Inhibition of X4-tropic HIV-1 LAI Vif infected in MT4 cells assessed as inhibition of viral replication incubated for 10 to 15 days measured on every second day by reverse transcriptase assay by reverse transcriptase assay; type: cell-based, Human immunodeficiency virus 1
Summary of the method: (§2)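 Cells (2 x 10⁵/well) were pretreated overnight with 1 to 50 µM compound in RPMI with 10% FBS, then infected with X4-tropic HIV-1 LAI. Cultures were kept ± compound for 10-15 days. Every second day, 1/3 of supernatant was replaced with compound-containing medium, and RT activity was measured in supernatant. RN-18 served as positive control and untreated cells as negative control. There were ≥3 repeats; IC50 was calculated.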

[2] = Inhibition of X4-tropic HIV-1 LAI Vif infected in MT4 cells assessed as inhibition of viral replication incubated for 10 to 15 days measured on every other day by reverse transcriptase assay; details: Human immunodeficiency virus 1, LAI
[3] = test system: Human immunodeficiency virus 1; assay: Inhibition of HIV-1 GFP tagged Vif expressed in 293FT cells co-expressing HA-tagged A3G assessed as downregulation of GFP-Vif expression at 50 uM incubated for 16 hrs by immunoblotting assay; type: cell-based
Summary of the method: (§3)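 293FT cells co-expressing HA-tagged A3G with GFP-tagged Vif or ΔVif were grown for 16 h with antagonist at 50 µM or without compound. Extracts were immunoblotted with anti-HA (A3G), anti-GFP (Vif) and anti-GAPDH antibodies. A3G and Vif levels were compared with untreated Vif-expressing cells. RN-18 served as positive control and choline chloride as a further control.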

[4] = (§4) Inhibition of X4 tropic HIV-1 LAI Vif infected in H9 cells assessed as inhibition of viral replication incubated for 10 to 15 days measured on every second day by reverse transcriptase assay; type: cell-based, Human immunodeficiency virus 1; summary of the method: as §2
[5] = test system: Human immunodeficiency virus 1; assay: Inhibition of HIV-1 GFP tagged Vif expressed in 293FT cells co-expressing HA-tagged A3G assessed as upregulation of HA-A3G expression at 50 uM incubated for 16 hrs by immunoblotting assay; type: cell-based; summary of the method: as §3
[6] = Inhibition of X4-tropic HIV-1 LAI Vif infected in CEM cells assessed as inhibition of viral replication incubated for 14 to 21 days measured on every other day by reverse transcriptase assay; type: cell-based; details: Human immunodeficiency virus 1, LAI, CCRF-CEM
MT4 = assay: as §1; type: cell-based; details: Human immunodeficiency virus 1; summary of the method: as §2
H9 = assay: as §4; type: cell-based; details: Human immunodeficiency virus 1; summary of the method: as §2
Liver microsomes = assay: Metabolic stability in human liver microsomes; type: ADME, Microsome
Plasma [7] = assay: Plasma protein binding in human; type: ADME, cell-free
[8] = Permeability across synthetic membrane at pH 7.4 by PAMPA assay; type: ADME
Plasma [9] = assay: Metabolic stability in human plasma; type: ADME, cell-free
[10] = Permeability across synthetic membrane at pH 6.2 by PAMPA assay; type: ADME
[11] = Kinetic solubility at pH 7.2 by UV spectroscopic analysis; type: physicochemical; details: buffer
[12] = Permeability across synthetic membrane at pH 5.0 by PAMPA assay; type: ADME
[13] = Kinetic solubility at pH 5.0 by UV spectroscopic analysis; type: physicochemical; details: buffer
[14] = Cytotoxicity against human Fa2N-4 cells upto 50 uM by luminescence ATP detection assay; type: cell-based
[15] = Kinetic solubility at pH 6.2 by UV spectroscopic analysis; type: physicochemical; details: buffer
[16] = Human immunodeficiency virus 1, LAI, H9, read-out: IC50

Compound	IC50 ([1]; mt4)	GFP-Vif downregulation activity call [3]	IC50 [4, 16] [µM]	HA-A3G upregulation (active/not active) [5]	also measured
COc1ccccc1NC(=O)c1ccccc1Sc1ccc([N+](=O)[O-])cc1	Not Active	Active	6	Active	IC50 [2]: > 100 µM; IC50 [6]: 4.5 µM
COC(=O)c1ccc(Sc2ccccc2C(=O)Nc2ccccc2OC)cc1					inhibition (MT4): inactive; inhibition (H9): inactive
CS(=O)(=O)Oc1ccccc1NC(=O)c1ccccc1Sc1ccc([N+](=O)[O-])cc1	Not Active		5.6		
COc1ccccc1NC(=O)c1ccccc1Sc1ccc(C(=O)[O-])cc1.C[N+](C)(C)CCO	Not Active		1		inhibition (MT4): inactive; inhibition (H9): inactive
COc1ccccc1NC(=O)c1ccccc1S(=O)(=O)c1ccc(C(=O)[O-])cc1.C[N+](C)(C)CCO	Not Active	inactive	10	inactive	Stability (Liver microsomes): Stable; PPB (Plasma [7]): Active; permeability [8]: impermeable; Stability (Plasma [9]): Stable; permeability [10]: impermeable; Kinetic_solubility [11]: soluble; permeability [12]: permeable; Kinetic_solubility [13]: soluble; Activity [14]: Non-toxic; Kinetic_solubility [15]: soluble
COc1ccccc1NC(=O)c1ccccc1Cl		inactive		inactive	IC50 ([1]; Human immunodeficiency virus 1, LAI, MT4, read-out: IC50): > 50 µM; IC50 ([4]; h9): Not Active
COc1ccccc1NC(=O)c1ccc(Sc2ccc([N+](=O)[O-])cc2)cc1Cl	Not Active	Active	2.5	Active	
COc1ccccc1NC(=O)c1ccc(C)nc1Sc1ccc([N+](=O)[O-])cc1	Not Active	Active	1.5	Active	
COC(=O)c1ccc(NC(=O)c2ccccc2Sc2ccc([N+](=O)[O-])cc2)c(OC)c1	Not Active		10		
O=C(Nc1ccccc1I)c1ccccc1Sc1ccc([N+](=O)[O-])cc1	Not Active		4.3		
COc1ccccc1NC(=O)c1cccnc1Sc1ccc([N+](=O)[O-])cc1	Not Active		10		
COc1ccccc1NC(=O)c1ccccc1S(=O)(=O)c1ccc([N+](=O)[O-])cc1	Not Active	Active	1.1	Active	
